According to ChEMBL document CHEMBL3751726, “A stepwise dechlorination/cross-coupling strategy to diversify the vancomycin 'in-chloride'” (2016):
Converted amounts (≈) assume the structure as drawn.

Experiments:
Assay type in all cases: functional
Staphylococcus aureus [1] = assay: Antimicrobial activity against methicillin-susceptible Staphylococcus aureus ATCC 29213 after 18 to 20 hrs by microdilution method
Method in brief: (§1)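 Standard microtiter plate-based broth microdilution assay. The top concentration tested was 64 µg/mL, so inhibition that was not reached is reported as >64 µg/mL. The strains are methicillin-susceptible S. aureus ATCC 29213 and vancomycin-susceptible E. faecalis MMX 101.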

Staphylococcus aureus [2] = assay: Antimicrobial activity against methicillin-resistant Staphylococcus aureus MMX 2002 after 18 to 20 hrs by microdilution method
Enterococcus faecalis [3] = assay: Antimicrobial activity against vancomycin-susceptible Enterococcus faecalis MMX 101 after 18 to 20 hrs by microdilution method; method in brief: as §1
Enterococcus faecalis [4] = assay: Antimicrobial activity against vancomycin-resistant Enterococcus faecalis MMX 202 expressing VanB after 18 to 20 hrs by microdilution method
Enterococcus faecalis [5] = assay: Antimicrobial activity against vancomycin-resistant Enterococcus faecalis MMX 486 expressing VanA after 18 to 20 hrs by microdilution method

SMILES | MIC (Staphylococcus aureus [1]) | MIC (Staphylococcus aureus [2]) | MIC (Enterococcus faecalis [3]) | MIC (Enterococcus faecalis [4]) | MIC (Enterococcus faecalis [5])
CN[C@@H](CC(C)C)C(=O)N[C@@H]1C(=O)N[C@H](CC(N)=O)C(=O)N[C@@H]2C(=O)N[C@@H]3C(=O)N[C@@H](C(=O)N[C@H](C(=O)O)c4cc(O)cc(O)c4-c4cc3ccc4O)[C@@H](O)c3ccc(c(-c4ccoc4)c3)Oc3cc2cc(c3O[C@H]2O[C@@H](CO)[C@H](O)[C@@H](O)[C@@H]2O[C@H]2C[C@](C)(N)[C@H](O)[C@H](C)O2)Oc2ccc(cc2)[C@@H]1O | 64 mg/L (≈ 44.2 µM) | 64 mg/L (≈ 44.2 µM) | > 64 mg/L | > 64 mg/L | > 64 mg/L
CN[C@@H](CC(C)C)C(=O)N[C@@H]1C(=O)N[C@H](CC(N)=O)C(=O)N[C@@H]2C(=O)N[C@@H]3C(=O)N[C@@H](C(=O)N[C@H](C(=O)O)c4cc(O)cc(O)c4-c4cc3ccc4O)[C@@H](O)c3ccc(c(-c4cccc(C(N)=O)c4)c3)Oc3cc2cc(c3O[C@@H]2O[C@H](CO)[C@@H](O)[C@H](O)[C@H]2O[C@H]2C[C@](C)(N)[C@H](O)[C@H](C)O2)Oc2ccc(cc2)[C@@H]1O | > 64 mg/L | > 64 mg/L | > 64 mg/L | > 64 mg/L | > 64 mg/L
CN[C@@H](CC(C)C)C(=O)N[C@@H]1C(=O)N[C@H](CC(N)=O)C(=O)N[C@@H]2C(=O)N[C@@H]3C(=O)N[C@@H](C(=O)N[C@H](C(=O)O)c4cc(O)cc(O)c4-c4cc3ccc4O)[C@@H](O)c3ccc(c(Cl)c3)Oc3cc2cc(c3O[C@H]2O[C@@H](CO)[C@H](O)[C@@H](O)[C@@H]2O[C@@H]2C[C@@](C)(N)[C@@H](O)[C@@H](C)O2)Oc2ccc(cc2)[C@@H]1O | 4 mg/L (≈ 2.83 µM) | 4 mg/L (≈ 2.83 µM) | 8 mg/L (≈ 5.65 µM) | 64 mg/L (≈ 45.2 µM) | > 64 mg/L
CN[C@@H](CC(C)C)C(=O)N[C@@H]1C(=O)N[C@H](CC(N)=O)C(=O)N[C@@H]2C(=O)N[C@@H]3C(=O)N[C@@H](C(=O)N[C@H](C(=O)O)c4cc(O)cc(O)c4-c4cc3ccc4O)[C@@H](O)c3ccc(c(-c4ccc(-c5ccccc5)cc4)c3)Oc3cc2cc(c3O[C@@H]2O[C@H](CO)[C@@H](O)[C@H](O)[C@H]2O[C@H]2C[C@](C)(N)[C@H](O)[C@H](C)O2)Oc2ccc(cc2)[C@@H]1O | > 64 mg/L | > 64 mg/L | > 64 mg/L | > 64 mg/L | > 64 mg/L
CN[C@@H](CC(C)C)C(=O)N[C@@H]1C(=O)N[C@H](CC(N)=O)C(=O)N[C@@H]2C(=O)N[C@@H]3C(=O)N[C@@H](C(=O)N[C@H](C(=O)O)c4cc(O)cc(O)c4-c4cc3ccc4O)[C@@H](O)c3ccc(c(-c4cccc(CN)c4)c3)Oc3cc2cc(c3O[C@@H]2O[C@H](CO)[C@@H](O)[C@H](O)[C@H]2O[C@H]2C[C@](C)(N)[C@H](O)[C@H](C)O2)Oc2ccc(cc2)[C@@H]1O | > 64 mg/L | > 64 mg/L | > 64 mg/L | > 64 mg/L | > 64 mg/L
CCCCCC/C=C/c1cc2ccc1Oc1cc3cc(c1O[C@@H]1O[C@H](CO)[C@@H](O)[C@H](O)[C@H]1O[C@H]1C[C@](C)(N)[C@H](O)[C@H](C)O1)Oc1ccc(cc1)[C@H](O)[C@H](NC(=O)[C@@H](CC(C)C)NC)C(=O)N[C@H](CC(N)=O)C(=O)N[C@@H]3C(=O)N[C@@H]1C(=O)N[C@@H](C(=O)N[C@H](C(=O)O)c3cc(O)cc(O)c3-c3cc1ccc3O)[C@H]2O | > 64 mg/L | > 64 mg/L | > 64 mg/L | > 64 mg/L | > 64 mg/L
CN[C@@H](CC(C)C)C(=O)N[C@@H]1C(=O)N[C@H](CC(N)=O)C(=O)N[C@@H]2C(=O)N[C@@H]3C(=O)N[C@@H](C(=O)N[C@H](C(=O)O)c4cc(O)cc(O)c4-c4cc3ccc4O)[C@@H](O)c3ccc(cc3)Oc3cc2cc(c3O[C@@H]2O[C@H](CO)[C@@H](O)[C@H](O)[C@H]2O[C@H]2C[C@](C)(N)[C@H](O)[C@H](C)O2)Oc2ccc(cc2)[C@@H]1O | 8 mg/L (≈ 5.8 µM) | 8 mg/L (≈ 5.8 µM) | 32 mg/L (≈ 23.2 µM) | > 64 mg/L | > 64 mg/L
CN[C@@H](CC(C)C)C(=O)N[C@@H]1C(=O)N[C@H](CC(N)=O)C(=O)N[C@@H]2C(=O)N[C@@H]3C(=O)N[C@@H](C(=O)N[C@H](C(=O)O)c4cc(O)cc(O)c4-c4cc3ccc4O)[C@@H](O)c3ccc(c(-c4ccc5[nH]ccc5c4)c3)Oc3cc2cc(c3O[C@@H]2O[C@H](CO)[C@@H](O)[C@H](O)[C@H]2O[C@H]2C[C@](C)(N)[C@H](O)[C@H](C)O2)Oc2ccc(cc2)[C@@H]1O | > 64 mg/L | > 64 mg/L | > 64 mg/L | > 64 mg/L | > 64 mg/L
CN[C@@H](CC(C)C)C(=O)N[C@@H]1C(=O)N[C@H](CC(N)=O)C(=O)N[C@@H]2C(=O)N[C@@H]3C(=O)N[C@@H](C(=O)N[C@H](C(=O)O)c4cc(O)cc(O)c4-c4cc3ccc4O)[C@@H](O)c3ccc(c(-c4cccc(F)c4)c3)Oc3cc2cc(c3O[C@@H]2O[C@H](CO)[C@@H](O)[C@H](O)[C@H]2O[C@H]2C[C@](C)(N)[C@H](O)[C@H](C)O2)Oc2ccc(cc2)[C@@H]1O | > 64 mg/L | > 64 mg/L | > 64 mg/L | > 64 mg/L | > 64 mg/L
CC(=O)NC[C@H]1CN(c2ccc(N3CCOCC3)c(F)c2)C(=O)O1 [LINEZOLID] | – | 1 mg/L (≈ 2.96 µM) | – | – | –
CN[C@H](CC(C)C)C(=O)N[C@H]1C(=O)N[C@@H](CC(N)=O)C(=O)N[C@H]2C(=O)N[C@H]3C(=O)N[C@H](C(=O)N[C@H](C(=O)O)c4cc(O)cc(O)c4-c4cc3ccc4O)[C@H](O)c3ccc(c(Cl)c3)Oc3cc2cc(c3O[C@@H]2O[C@H](CO)[C@@H](O)[C@H](O)[C@H]2O[C@H]2C[C@](C)(N)[C@H](O)[C@H](C)O2)Oc2ccc(cc2Cl)[C@H]1O [VANCOMYCIN] | – | – | 2 mg/L (≈ 1.38 µM) | 8 mg/L (≈ 5.52 µM) | > 64 mg/L
